Test results taken from paper PMC2650427 (Bioconjugate chemistry, 2008).
Read-outs that look alike come from different tables or passages of the source. Marks after values point to notes of the source that are not given here.

Experiments:
Relaxivity = assay type: physicochemical; conditions: 100 mM phosphate buffer, pH 7.4, ambient temperature (~25 °C); saturation recovery; assessed in duplicate
[1] = cited from earlier work
[2] = calculated at 25 °C; cited from earlier work
[3] = Determination of τm by 17O transverse relaxation rate measurements; assay type: physicochemical; conditions: variable temperature 17O NMR at 54 MHz, 15–20 mM, pH 7.40; calculated at 25 °C
[4] = In vitro cleavage by disulfide exchange with GSH; assay type: physicochemical; conditions: 1.0 mM in DPBS, 37 °C, 4 h; GSH at 4 times the contrast agent; HPLC-MS ion count
Method in brief: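 Disulfide-linked Gd(III)-DTPA–octaarginine test compound was incubated with increasing GSH (0.25 to 4 equivalents) in 1.0 mM DPBS. Start times were staggered so each sample had 4 h at 37 °C before LC-MS. Separation used a C18 column (4.6 × 250 mm, 5 µm) at 1.0 mL/min with a water/MeCN gradient of 0–60% MeCN over 40 min. Total ion counts of the GSH-exchange product and of the starting material were compared.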

NIH/3T3 cells = assay: MR imaging and T1 analysis of labelled cells; assay type: cell-based; conditions: 1.0 mM, 4 h, washes at 1 hour intervals, T1-weighted, 14.1 T

Compound: O=C([O-])CN1CCN(CC(=O)[O-])CCN(CC(=O)O)CCN(CC(=O)[O-])CC1.[Gd+3] [Gd(III)-DOTA]
- Relaxivity, 600 MHz (14.1 T) (Relaxivity): 2.12 mM⁻¹ s⁻¹
- q (number of bound water molecules) [1]: 1.2 ^d
- τm (mean residence lifetime of coordinated water) [2]: 243 ^e ns

Compound: Gd(III)-DTPA-SS-Arg8 [compound 4]
- Relaxivity, 600 MHz (14.1 T) (Relaxivity): 3.46 mM⁻¹ s⁻¹
- τm (mean residence lifetime of coordinated water) [3]: 1327 ns
- Completeness of disulfide cleavage at 4:1 GSH [4]: complete cleavage is not obtainable
- MR image intensity after leaching (NIH/3T3 cells): little loss of signal intensity

Compound: Gd(III)-DOTA-SS-Arg8 [compound 3]
- Relaxivity, 600 MHz (14.1 T) (Relaxivity): 3.52 mM⁻¹ s⁻¹
- τm (mean residence lifetime of coordinated water) [3]: 840 ns
- MR image intensity after leaching (NIH/3T3 cells): little loss of signal intensity

Compound: O=C([O-])CN(CCN(CC(=O)[O-])CC(=O)O)CCN(CC(=O)[O-])CC(=O)O.[Gd+3] [Gd(III)-DTPA]
- Relaxivity, 600 MHz (14.1 T) (Relaxivity): 2.09 mM⁻¹ s⁻¹
- q (number of bound water molecules) [1]: 1.2 ^d
- τm (mean residence lifetime of coordinated water) [2]: 303 ^e ns
